# Assay results from ChEMBL document CHEMBL5113423, “Discovery and preclinical profile of sudapyridine (WX-081), a novel anti-tuberculosis agent” (Bioorg Med Chem Lett, 2022).
# Key:
# [1] = tested on: Mycobacterium tuberculosis; assay: Antimycobacterial activity against Mycobacterium tuberculosis H37Rv assessed as mycobacterial growth inhibition by microplate alamar blue assay; assay type: functional
# In short: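 M. tuberculosis H37Rv under normoxic conditions, microplate alamar blue assay (MABA) following Cho et al. Read-out is MIC.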
# [2] = tested on: Mycobacterium tuberculosis; assay: Antimycobacterial activity against Mycobacterium tuberculosis H37Rv assessed as mycobacterial growth inhibition by low oxygen recovery assay; assay type: functional
# In short: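 M. tuberculosis H37Rv under hypoxic conditions, low-oxygen recovery assay (LORA) following Cho et al. Read-out is MIC.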
# [3] = Cytotoxicity against human HeLa cells; assay type: toxicity, cell-based
# [4] = Cytotoxicity against African green monkey Vero cells; assay type: toxicity, cell-based; details: chlorocebus sabaeus
# [5] = tested on: Mycobacterium tuberculosis; assay: Antimycobacterial activity against drug-sensitive Mycobacterium tuberculosis assessed as mycobacterial growth inhibition; assay type: functional
# [6] = Apparent permeability across apical side to basolateral side in dog MDCK cells; assay type: ADME, cell-based, Canis lupus familiaris
# [7] = Apparent permeability across basolateral side to apical side in dog MDCK cells; assay type: ADME, cell-based, Canis lupus familiaris
# [8] = Plasma protein binding in human assessed as bound fraction; assay type: ADME, cell-free; details: read-out: PPB
# [9] = Plasma protein binding in rat assessed as bound fraction; assay type: ADME, cell-free; details: read-out: PPB
# Cytochrome P450 1A2 = target: T1, Cytochrome P450 1A2 (Homo sapiens, UniProt P05177); assay: Inhibition of CYP1A2 (unknown origin); assay type: ADME
# T1 sequence (P05177 whole entry): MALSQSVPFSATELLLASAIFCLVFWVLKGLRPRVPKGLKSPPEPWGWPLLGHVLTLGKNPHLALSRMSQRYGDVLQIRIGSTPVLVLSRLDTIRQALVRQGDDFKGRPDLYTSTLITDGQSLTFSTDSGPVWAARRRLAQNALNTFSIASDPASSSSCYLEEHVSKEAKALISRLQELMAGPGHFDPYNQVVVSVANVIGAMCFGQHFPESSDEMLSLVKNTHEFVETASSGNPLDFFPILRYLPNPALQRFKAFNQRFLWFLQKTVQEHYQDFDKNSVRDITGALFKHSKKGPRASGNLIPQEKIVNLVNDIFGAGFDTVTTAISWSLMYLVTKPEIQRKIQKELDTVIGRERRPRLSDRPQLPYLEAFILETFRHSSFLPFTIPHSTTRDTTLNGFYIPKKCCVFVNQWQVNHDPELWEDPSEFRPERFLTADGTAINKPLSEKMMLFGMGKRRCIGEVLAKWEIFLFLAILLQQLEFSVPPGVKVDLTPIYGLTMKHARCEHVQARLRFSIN
# In short: (§1)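 Each CYP isoform screened for inhibition at a single test concentration of 10 μM.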
# Cytochrome P450 2C9 = Cytochrome P450 2C9 (Homo sapiens, UniProt P11712); assay: Inhibition of CYP2C9 (unknown origin); assay type: ADME; in short: as §1
# Cytochrome P450 2C19 = Cytochrome P450 2C19 (Homo sapiens, UniProt P33261); assay: Inhibition of CYP2C19 (unknown origin); assay type: ADME; in short: as §1
# Cytochrome P450 2D6 = Cytochrome P450 2D6 (Homo sapiens, UniProt P10635); assay: Inhibition of CYP2D6 (unknown origin); assay type: ADME; in short: as §1
# [10] = Drug concentration in CD-1 mouse lung at 6.25 mg/kg,po measured after 96 hrs; assay type: ADME, organism-based; details: read-out: Ct
# In short: (§2)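 Tissue distribution study in CD-1 mice (6.25 mg/kg oral) and SD rats (5.0 mg/kg oral). Lung concentration (ng/g) and plasma concentration (ng/mL) measured 96 h after dosing. Lung/plasma ratio is lung concentration divided by plasma concentration.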
# [11] = Drug concentration in CD-1 mouse plasma at 6.25 mg/kg,po measured after 96 hrs; assay type: ADME, organism-based; in short: as §2
# [12] = Ratio of drug concentration in CD-1 mouse lung to plasma at 6.25 mg/kg,po measured after 96 hrs; assay type: ADME, organism-based; in short: as §2
# [13] = Drug concentration in Sprague-Dawley rat lung at 5 mg/kg,po measured after 96 hrs; assay type: ADME, organism-based; details: read-out: Ct; in short: as §2
# [14] = Drug concentration in Sprague-Dawley rat plasma at 5 mg/kg,po measured after 96 hrs; assay type: ADME, organism-based; in short: as §2
# [15] = Ratio of drug concentration in Sprague-Dawley rat lung to plasma at 5 mg/kg,po measured after 96 hrs; assay type: ADME, organism-based; in short: as §2
# [16] = AUC in Sprague-Dawley rat at 200 mg/kg,po measured after 12 days; assay type: ADME, organism-based; parameters: time 12 day, dose 200 mg/kg, route po; details: in vivo
# In short: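 14-day pilot toxicology study in rats, 8 males and 8 females per dose level. Daily oral dosing, with 200 mg/kg as the high dose. Drug exposure is reported as AUC in µM·h.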
# [17] = Toxicity in Sprague-Dawley rat assessed as death at 200 mg/kg,po measured after 12 days; assay type: organism-based; details: in vivo, 288 h, time 12 day
# [18] = Toxicity in Beagle dog assessed as effect on electrocardiogram at 200 mg/kg,po; assay type: organism-based, Canis lupus familiaris; details: in vivo
# In short: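 14-day GLP toxicology study in Beagle dogs; oral dosing once daily at 200 mg/kg, given in parallel with the reference drug. ECG recorded daily to detect qualitative changes and QTc interval prolongation.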
# Cytochrome P450 2C9, sequence (P11712 whole entry): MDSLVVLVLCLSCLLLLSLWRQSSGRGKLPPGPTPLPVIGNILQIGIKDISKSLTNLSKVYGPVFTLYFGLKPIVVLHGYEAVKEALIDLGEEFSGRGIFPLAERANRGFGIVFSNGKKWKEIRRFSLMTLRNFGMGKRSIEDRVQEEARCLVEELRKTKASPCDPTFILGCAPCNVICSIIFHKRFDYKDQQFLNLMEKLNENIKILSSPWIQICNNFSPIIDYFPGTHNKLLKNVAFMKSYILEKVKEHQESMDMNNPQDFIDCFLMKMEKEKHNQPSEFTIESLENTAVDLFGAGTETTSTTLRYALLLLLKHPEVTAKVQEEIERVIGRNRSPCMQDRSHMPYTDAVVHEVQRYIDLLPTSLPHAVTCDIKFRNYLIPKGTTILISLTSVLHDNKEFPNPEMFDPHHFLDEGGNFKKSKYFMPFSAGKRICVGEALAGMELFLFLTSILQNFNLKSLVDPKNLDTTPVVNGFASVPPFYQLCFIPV
# Cytochrome P450 2C19, sequence (P33261 whole entry): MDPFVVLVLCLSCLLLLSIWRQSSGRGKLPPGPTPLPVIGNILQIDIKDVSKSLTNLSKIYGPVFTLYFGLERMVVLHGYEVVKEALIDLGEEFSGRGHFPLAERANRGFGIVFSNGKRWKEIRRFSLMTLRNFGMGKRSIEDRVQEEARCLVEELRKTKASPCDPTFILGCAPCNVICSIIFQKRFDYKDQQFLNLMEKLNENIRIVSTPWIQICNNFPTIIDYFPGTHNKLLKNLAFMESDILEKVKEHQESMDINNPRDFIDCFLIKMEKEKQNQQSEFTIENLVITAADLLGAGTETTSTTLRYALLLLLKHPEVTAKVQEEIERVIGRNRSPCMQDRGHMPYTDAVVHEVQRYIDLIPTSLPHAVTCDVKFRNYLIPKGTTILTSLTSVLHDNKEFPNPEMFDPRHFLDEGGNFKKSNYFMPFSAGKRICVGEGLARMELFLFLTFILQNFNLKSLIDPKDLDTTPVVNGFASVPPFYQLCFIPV
# Cytochrome P450 2D6, sequence (P10635 whole entry): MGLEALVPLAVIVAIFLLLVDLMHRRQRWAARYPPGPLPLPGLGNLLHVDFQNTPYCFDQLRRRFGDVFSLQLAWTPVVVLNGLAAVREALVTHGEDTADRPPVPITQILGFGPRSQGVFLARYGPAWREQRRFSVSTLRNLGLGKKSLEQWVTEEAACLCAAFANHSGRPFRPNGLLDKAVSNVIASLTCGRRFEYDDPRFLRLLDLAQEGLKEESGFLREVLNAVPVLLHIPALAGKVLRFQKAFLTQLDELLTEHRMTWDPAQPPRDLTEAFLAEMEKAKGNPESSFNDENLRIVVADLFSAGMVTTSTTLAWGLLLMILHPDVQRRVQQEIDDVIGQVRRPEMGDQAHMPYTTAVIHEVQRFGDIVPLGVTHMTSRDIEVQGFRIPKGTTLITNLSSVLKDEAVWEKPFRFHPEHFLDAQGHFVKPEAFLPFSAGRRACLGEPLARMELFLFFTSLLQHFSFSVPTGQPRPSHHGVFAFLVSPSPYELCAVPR
compound,measurement,setting,value
COc1nc2ccc(Br)cc2cc1[C@@H](c1ccccc1)[C@@](O)(CCN(C)C)c1cccc2ccccc12 [BEDAQUILINE],MIC,[1],0.03 µg/mL
same,MIC,[2],< 0.2 µg/mL
same,CC50,[3],> 64 µg/mL
same,CC50,[4],> 50 µg/mL
same,MIC50,[5],0.029 µg/mL
same,MIC90,[5],0.043 µg/mL
same,Papp A→B,[6],0.06 ×10⁻⁶ cm/s
same,Papp B→A,[7],0.09 ×10⁻⁶ cm/s
same,fraction unbound,[8],< 0.01
same,fraction unbound,[9],< 0.01
same,IC50,Cytochrome P450 1A2,> 10 µM
same,IC50,Cytochrome P450 2C9,> 10 µM
same,IC50,Cytochrome P450 2C19,> 10 µM
same,IC50,Cytochrome P450 2D6,> 10 µM
same,concentration at 96 h,[10],135 ng/g
same,concentration at 96 h,[11],4.56 ng/mL
same,Kp at 96 h,[12],29.6
same,concentration at 96 h,[13],58.8 ng/g
same,concentration at 96 h,[14],1.52 ng/mL
same,Kp at 96 h,[15],38.7
same,AUC at 288 h,[16],109 µM·h
same,Activity,[17],Toxic
same,Activity,[18],10%
